High-throughput results as filed in PubChem BioAssay.
PfM18AAP inh = blocks P. falciparum M18 aspartyl aminopeptidase; AID 1822; recombinant PfM18AAP, H-Glu-NHMec fluorogenic cleavage; inhibition, % at 7.35 µM; 290,000 tested, 1.2% active;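 active means inhibition above the campaign mean inhibition over all tested compounds plus 3 SD, cut at about 28% in these data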;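 further: 0% = plate median of test compound wells and 100% = 2 mM ZnCl2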
HCV NS3 hel inh = inhibitors of Hepatitis C virus NS3 helicase; NS3 helicase DNA unwinding, Cy5 molecular beacon fluorescence; inhibition, % at 10.9 µM; 290,000 tested, 0.56% active;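 active means inhibition above the mean of all tested compounds plus 3 SD, set per campaign, cut at about 35% in these data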;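 further: 0% = DMSO wells and 100% = thioflavine S control wells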
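Test system: hepatitis C virus NS3 helicase domain fragment enzyme. Also added: annealed dual-labelled DNA beacon duplex, ATP-started. Timing: 60 min unwinding reaction at 25 °C after ATP addition. Technique: Cy5 fluorescence. Measure: % inhibition of unwinding.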
XBP1 UPR activ = activators of adaptive arm of unfolded protein response (XBP1) | CHO-XBP1 luciferase reporter, IRE1-XBP1 UPR activation, luminescence; percent of tunicamycin response, DMSO as zero | activation, % at 20 µM | 330,000 tested, 0.33% active | AID 463104;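 active means versus positive control, 20 µM dose yields 30% or more activation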;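 further: 100% = tunicamycin at 10 µg/mL and 0% = DMSO only wells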
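assay system = CHO-XBP1 luciferase reporter cells | amount = 1000 cells/well | buffer or medium = F12 plus 10% FBS | compound dosing = single point, 20 µM final compound, 1% DMSO | incubation = 16-18 h cell attachment at 37 °C, then 6 h compound exposure | detection = Steady-Glo luminescence read | controls = tunicamycin 10 µg/mL and vehicle-only wells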
UPR CHOP act = apoptotic UPR (CHOP) activation; activation, % at 10 µM; 330,000 tested, 0.34% active; CHO-CHOP luciferase reporter, luminescence; percent of tunicamycin response over DMSO baseline;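 active means at 10 µM dose, activation of 40% or more, normalized to positive control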;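 further: 100% = tunicamycin at 10 µg/mL and 0% = DMSO alone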
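Test system: CHO CHOP reporter cells. Input: 500 CHO-CHOP cells per well. Medium: F12 with 10% FBS. Technique: luciferase luminescence. Measure: percent activation relative to tunicamycin control. Dosing: 10 µM compound, 0.5% DMSO. Timing: 16-18 h cell attachment, then 6 h compound exposure, 37 °C.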
CHOP inh = blocks CHOP induction under ER stress; AID 2732; 220,000 tested, 3.8% active; inhibition, % at 10 µM; CHO-K1 CHOP-promoter luciferase, tunicamycin-induced, 15-18 h;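 active means compounds that reduced the stress-induced luciferase reporter signal by more than about 70% of percent inhibition, limit read from the data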;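 further: 0% = tunicamycin plus vehicle and 100% = wells without tunicamycin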
p97 inhibitor = inhibitors of human p97 ATPase | recombinant p97 ATPase, Kinase-Glo ATP luminescence, 3 h | inhibition, % at 8 µM | 220,000 tested, 0.42% active; in the data active means inhibition above about 15%;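 further: 0% = DMSO vehicle and 100% = wells lacking enzyme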
Target sequence (P55072 whole entry, looked up): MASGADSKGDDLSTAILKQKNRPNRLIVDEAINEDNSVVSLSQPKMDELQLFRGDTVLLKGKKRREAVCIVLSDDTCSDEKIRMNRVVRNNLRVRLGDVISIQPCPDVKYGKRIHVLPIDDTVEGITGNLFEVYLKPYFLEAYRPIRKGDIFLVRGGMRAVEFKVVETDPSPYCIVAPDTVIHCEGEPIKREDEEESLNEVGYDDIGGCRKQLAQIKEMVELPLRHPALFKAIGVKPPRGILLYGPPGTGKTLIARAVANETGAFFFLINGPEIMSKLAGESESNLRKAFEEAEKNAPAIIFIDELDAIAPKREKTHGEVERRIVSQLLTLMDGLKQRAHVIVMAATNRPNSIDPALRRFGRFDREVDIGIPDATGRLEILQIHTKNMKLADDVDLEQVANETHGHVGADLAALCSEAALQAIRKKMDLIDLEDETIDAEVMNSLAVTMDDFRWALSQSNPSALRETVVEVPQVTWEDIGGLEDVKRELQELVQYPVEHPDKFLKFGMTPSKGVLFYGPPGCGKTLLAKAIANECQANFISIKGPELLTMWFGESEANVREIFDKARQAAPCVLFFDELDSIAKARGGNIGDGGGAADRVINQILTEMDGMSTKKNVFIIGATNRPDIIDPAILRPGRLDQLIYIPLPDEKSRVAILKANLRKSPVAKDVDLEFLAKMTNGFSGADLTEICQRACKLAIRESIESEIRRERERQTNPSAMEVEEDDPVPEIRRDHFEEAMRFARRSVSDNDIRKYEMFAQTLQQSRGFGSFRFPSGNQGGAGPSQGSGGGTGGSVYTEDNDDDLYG
* = called active by the depositor. Only some compounds are listed: those with a hit (about 4.5% of all), similar ones and a draw of the others.

How did Cc1ccc2c(c1)N(CCC(=O)NC1CCCCC1)C(=O)CO2 do in these assays?
PfM18AAP inh: -9; HCV NS3 hel inh: -3; XBP1 UPR activ: -2; UPR CHOP act: 1

Results for CCOc1ccc(N2C(=O)C(Cl)=C(N3CCOCC3)C2=O)cc1 ?
PfM18AAP inh: 29*; HCV NS3 hel inh: 4; XBP1 UPR activ: -3; UPR CHOP act: 2

How did CC(OC(=O)c1cnc2ccccc2n1)c1ccccc1Cl (configuration not stated) do in these assays?
PfM18AAP inh: -4; HCV NS3 hel inh: 26; XBP1 UPR activ: 7; UPR CHOP act: 6

Results for CC(=O)c1c(C)oc2ccc(N(C(C)=O)S(=O)(=O)c3cccc4cccnc34)cc12 ?
PfM18AAP inh: -5; HCV NS3 hel inh: 0; XBP1 UPR activ: 5; UPR CHOP act: -1; CHOP inh: 38; p97 inhibitor: 4

What do the screens show for `Cc1ccc(-c2[nH]nc(N)c2N=Nc2ccccc2C)cc1`?
PfM18AAP inh: 3; HCV NS3 hel inh: 0; XBP1 UPR activ: 2; UPR CHOP act: 1; CHOP inh: 60; p97 inhibitor: 1

Results for CCOc1ccc(Oc2cc(NC(=O)c3ccco3)cc([N+](=O)[O-])c2)cc1 ?
PfM18AAP inh: -9; HCV NS3 hel inh: 8; CHOP inh: 87*; p97 inhibitor: -1

What do the screens show for `Clc1ccc(CSc2nnc(CNc3cccc(Cl)c3)o2)cc1`?
PfM18AAP inh: 1; HCV NS3 hel inh: -8; XBP1 UPR activ: -1; UPR CHOP act: -3; CHOP inh: 93*; p97 inhibitor: -3

What do the screens show for `Cn1c(=O)[nH]c(=O)c2[nH]c(CN3CCN(Cc4ccccc4)CC3)nc21`?
XBP1 UPR activ: -1; UPR CHOP act: 3; CHOP inh: 6

What do the screens show for `Cc1[nH]c2ccccc2c1/C=N/NC(=O)c1cccc(Br)c1`?
PfM18AAP inh: 5; HCV NS3 hel inh: -14; XBP1 UPR activ: 0; UPR CHOP act: 3

Results for CCOC(=O)c1c(NC(=S)NC)sc2c1CC(C)(C)SC2 ?
PfM18AAP inh: 5; HCV NS3 hel inh: 16; XBP1 UPR activ: -3; UPR CHOP act: -1; CHOP inh: 95*; p97 inhibitor: 4

What do the screens show for `COc1nc(C)nc2c1sc(=S)n2C`?
PfM18AAP inh: 10; HCV NS3 hel inh: -2; XBP1 UPR activ: 0; UPR CHOP act: -1; CHOP inh: 71*; p97 inhibitor: 0

Results for CC(C)(C)c1ccc(C(=O)N2CCCCCC2=O)cc1 ?
PfM18AAP inh: 1; HCV NS3 hel inh: 1; XBP1 UPR activ: -4; UPR CHOP act: -7; CHOP inh: 89*; p97 inhibitor: -5

What do the screens show for `CCOc1ccc(C(=O)Nc2ccccc2-c2ccccc2)cc1Cl`?
PfM18AAP inh: 0; HCV NS3 hel inh: -3; XBP1 UPR activ: -2; UPR CHOP act: -3; CHOP inh: 81*; p97 inhibitor: -4

Results for COc1ccc(NC(C)=O)cc1NC(=O)C1CCCN1C(=O)c1cccs1 (configuration not stated) ?
XBP1 UPR activ: -3; UPR CHOP act: 0

What do the screens show for `CCn1ccnc1CN(C)C(=O)c1cc(COc2ccc(OC)c3ccccc23)on1`?
PfM18AAP inh: -3; HCV NS3 hel inh: -26; XBP1 UPR activ: -2; UPR CHOP act: 6

What do the screens show for `COc1cccc(/C=N/Nc2ccc(C(=O)O)cc2)c1O`?
PfM18AAP inh: -5; HCV NS3 hel inh: 7; XBP1 UPR activ: -9; UPR CHOP act: -10; CHOP inh: 101*; p97 inhibitor: -23

Results for COc1cc(OC)c(/C=C2\C(=O)Nc3ccccc32)c(OC)c1 ?
XBP1 UPR activ: -1; UPR CHOP act: -2

What do the screens show for `c1ccc(CSc2ncn[nH]2)nc1`?
PfM18AAP inh: 19; HCV NS3 hel inh: -2; XBP1 UPR activ: -1; UPR CHOP act: 0; CHOP inh: -8; p97 inhibitor: 1

How did Cc1ccc(-c2cc3ccccc3nc2N2CCOCC2)cc1 do in these assays?
PfM18AAP inh: -3; HCV NS3 hel inh: -2; XBP1 UPR activ: -4; UPR CHOP act: -1; CHOP inh: 72*; p97 inhibitor: -2

What do the screens show for `COc1ccc(Nc2nc(N3CCCCC3)c3ccccc3n2)cc1`?
PfM18AAP inh: -5; HCV NS3 hel inh: -37; XBP1 UPR activ: 5; UPR CHOP act: 7; CHOP inh: 82*; p97 inhibitor: 7

What do the screens show for `Cc1ccccc1N=C(NOCc1ccc(Cl)cc1Cl)c1nonc1N`?
PfM18AAP inh: -7; HCV NS3 hel inh: 0; XBP1 UPR activ: 0; UPR CHOP act: 0; CHOP inh: 85*; p97 inhibitor: -7

What do the screens show for `Cc1cc(Nc2ccccc2)nc(NCc2ccccc2)n1`?
PfM18AAP inh: 0; HCV NS3 hel inh: -89; XBP1 UPR activ: 2; UPR CHOP act: 6; CHOP inh: 16; p97 inhibitor: 1

How did CCCn1nc(NC(=O)c2cccs2)c2cc3cc(C)ccc3nc21 do in these assays?
PfM18AAP inh: 0; HCV NS3 hel inh: -17; XBP1 UPR activ: 1; UPR CHOP act: 1; CHOP inh: 22; p97 inhibitor: 1

How did Cc1c(Cc2ccccc2)sc(/N=C/c2c(O)ccc3ccccc23)c1C(N)=O do in these assays?
PfM18AAP inh: 42*; HCV NS3 hel inh: 15; XBP1 UPR activ: -6; UPR CHOP act: 0; CHOP inh: 26; p97 inhibitor: 2

What do the screens show for `CC1CCN(S(=O)(=O)c2cccc(C(=O)NCc3cccs3)c2)CC1`?
PfM18AAP inh: -1; HCV NS3 hel inh: -5; XBP1 UPR activ: 1; UPR CHOP act: -3; CHOP inh: 73*; p97 inhibitor: -4

Results for COc1cc(OC)cc(C(=O)Nc2ccc(Nc3ccccc3)cc2)c1 ?
PfM18AAP inh: -8; HCV NS3 hel inh: 3; XBP1 UPR activ: -4; UPR CHOP act: 4

How did c1ccc2c(c1)OCC(c1nnc3sc(-c4ccc5c(c4)OCO5)nn13)O2 (configuration not stated) do in these assays?
PfM18AAP inh: -51; HCV NS3 hel inh: -8; XBP1 UPR activ: 3; UPR CHOP act: 3; CHOP inh: 86*; p97 inhibitor: 7

What do the screens show for `O=C(CNc1ccccc1)N/N=C/c1cn(-c2ccccc2)nc1-c1ccccc1`?
PfM18AAP inh: 0; HCV NS3 hel inh: -3; XBP1 UPR activ: 0; UPR CHOP act: 7; CHOP inh: 96*; p97 inhibitor: 6

How did Cc1ccc2sc(N3CCN(C(=O)C4=COCCO4)CC3)nc2c1C do in these assays?
XBP1 UPR activ: -4; UPR CHOP act: 1

Results for CCOc1ccccc1NC(=O)Cn1nnc(-c2ccc(OCC)c(OCC)c2)n1 ?
PfM18AAP inh: 8; HCV NS3 hel inh: 11; XBP1 UPR activ: -3; UPR CHOP act: -3; CHOP inh: 87*; p97 inhibitor: -10
